Results published in ChEMBL document CHEMBL1138747, “Synthesis and structure--activity relationship in a class of indolebutylpiperazines as dual 5-HT(1A) receptor agonists and serotonin reuptake inhibitors” (J Med Chem, 2004).
“And” between values parts separate entries of the source, which are not always exact repeats. Equal entries are not always repeated.

Tests used:
[1] = biological target: 5-hydroxytryptamine receptor 2A (Rattus norvegicus, UniProt P14842); assay: Inhibition of rat hydroxytryptamine 2A receptor
Sequence of 5-hydroxytryptamine receptor 2A (P14842 whole entry): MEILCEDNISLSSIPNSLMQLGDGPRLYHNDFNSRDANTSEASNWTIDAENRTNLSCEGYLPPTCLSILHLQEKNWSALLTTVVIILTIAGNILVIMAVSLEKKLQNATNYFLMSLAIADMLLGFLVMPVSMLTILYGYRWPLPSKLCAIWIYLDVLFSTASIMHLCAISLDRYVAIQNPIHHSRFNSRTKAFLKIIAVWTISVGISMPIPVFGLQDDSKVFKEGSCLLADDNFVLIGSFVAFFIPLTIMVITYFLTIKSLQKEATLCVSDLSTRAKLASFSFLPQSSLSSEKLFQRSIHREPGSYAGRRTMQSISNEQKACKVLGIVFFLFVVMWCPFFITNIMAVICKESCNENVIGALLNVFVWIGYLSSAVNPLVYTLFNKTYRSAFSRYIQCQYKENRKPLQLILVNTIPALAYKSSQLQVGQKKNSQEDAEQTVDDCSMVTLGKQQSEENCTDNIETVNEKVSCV

[2] = Inhibition of histamine H2 receptor
D(2) dopamine receptor = D(2) dopamine receptor (Rattus norvegicus, UniProt P61169); assay: Displacement of [3H]spiperone from dopamine D2 receptor of rat striatal membranes; format: cell membranes, Membrane
Sequence of D(2) dopamine receptor (P61169 whole entry): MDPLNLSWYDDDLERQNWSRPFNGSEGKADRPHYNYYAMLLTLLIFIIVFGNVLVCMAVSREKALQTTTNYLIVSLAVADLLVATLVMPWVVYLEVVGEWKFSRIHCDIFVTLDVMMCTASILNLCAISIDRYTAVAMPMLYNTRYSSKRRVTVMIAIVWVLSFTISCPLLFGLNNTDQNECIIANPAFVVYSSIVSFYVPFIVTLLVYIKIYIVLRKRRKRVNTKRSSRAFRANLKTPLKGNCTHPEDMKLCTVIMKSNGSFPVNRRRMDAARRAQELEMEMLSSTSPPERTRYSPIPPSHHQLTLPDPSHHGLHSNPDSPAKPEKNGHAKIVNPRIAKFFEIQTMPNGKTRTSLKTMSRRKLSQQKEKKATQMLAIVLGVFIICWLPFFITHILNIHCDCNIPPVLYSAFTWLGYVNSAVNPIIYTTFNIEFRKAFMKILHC
How it was run: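 IC50 from 5–10 compound concentrations, each in triplicate, taken as the concentration (nM) giving 50% inhibition of specific radioligand binding.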

[3] = biological target: 5-hydroxytryptamine receptor 1D (Rattus norvegicus, UniProt P28565); assay: Inhibition of rat hydroxytryptamine 1D receptor
Sequence of 5-hydroxytryptamine receptor 1D (P28565 whole entry): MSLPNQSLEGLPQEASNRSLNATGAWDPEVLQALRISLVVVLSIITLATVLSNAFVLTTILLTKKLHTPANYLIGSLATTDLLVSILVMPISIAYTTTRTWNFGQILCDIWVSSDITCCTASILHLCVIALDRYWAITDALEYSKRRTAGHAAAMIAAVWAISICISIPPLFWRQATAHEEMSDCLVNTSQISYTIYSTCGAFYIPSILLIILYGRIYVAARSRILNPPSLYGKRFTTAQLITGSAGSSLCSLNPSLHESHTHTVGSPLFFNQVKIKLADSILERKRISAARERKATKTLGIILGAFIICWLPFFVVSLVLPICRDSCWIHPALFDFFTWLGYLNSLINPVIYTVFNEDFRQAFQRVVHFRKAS

Rattus norvegicus [4] = assay: Dose required to inhibit ultrasonic vocalisation on subcutaneous administered; format: functional; details: sc, read-out: ID50 (the source's name)
How it was run: (§1)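 Rat ultrasonic vocalization test. In a priming session, up to 10 grid-floor shocks were given (1.8 mA, 0.3 s, 20 s apart). Rats not vocalizing on three consecutive trials were excluded. Next day, rats were tested 2 h after dosing: five shocks, then vocalization duration recorded over 3 min. ID50 (dose for half-maximal inhibition) came from dose–response curves.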

[5] = biological target: T1, Adrenergic receptor alpha-2 (Homo sapiens, UniProt P08913+P18825+P18089); assay: Inhibition of alpha-2-adrenergic receptor; format: protein assay
T1 sequence (P08913 whole entry): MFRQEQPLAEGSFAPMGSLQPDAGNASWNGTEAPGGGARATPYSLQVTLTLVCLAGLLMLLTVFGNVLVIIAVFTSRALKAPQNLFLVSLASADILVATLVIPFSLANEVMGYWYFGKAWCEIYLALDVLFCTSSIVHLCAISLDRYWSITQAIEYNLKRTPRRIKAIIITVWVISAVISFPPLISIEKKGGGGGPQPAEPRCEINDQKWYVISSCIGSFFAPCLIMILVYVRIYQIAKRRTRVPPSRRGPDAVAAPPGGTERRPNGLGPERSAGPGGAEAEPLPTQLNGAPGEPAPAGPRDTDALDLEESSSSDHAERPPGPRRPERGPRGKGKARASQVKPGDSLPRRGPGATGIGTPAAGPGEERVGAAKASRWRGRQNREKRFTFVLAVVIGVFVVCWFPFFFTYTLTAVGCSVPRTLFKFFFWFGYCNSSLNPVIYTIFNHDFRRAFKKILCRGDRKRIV
T1 sequence (P18825 whole entry): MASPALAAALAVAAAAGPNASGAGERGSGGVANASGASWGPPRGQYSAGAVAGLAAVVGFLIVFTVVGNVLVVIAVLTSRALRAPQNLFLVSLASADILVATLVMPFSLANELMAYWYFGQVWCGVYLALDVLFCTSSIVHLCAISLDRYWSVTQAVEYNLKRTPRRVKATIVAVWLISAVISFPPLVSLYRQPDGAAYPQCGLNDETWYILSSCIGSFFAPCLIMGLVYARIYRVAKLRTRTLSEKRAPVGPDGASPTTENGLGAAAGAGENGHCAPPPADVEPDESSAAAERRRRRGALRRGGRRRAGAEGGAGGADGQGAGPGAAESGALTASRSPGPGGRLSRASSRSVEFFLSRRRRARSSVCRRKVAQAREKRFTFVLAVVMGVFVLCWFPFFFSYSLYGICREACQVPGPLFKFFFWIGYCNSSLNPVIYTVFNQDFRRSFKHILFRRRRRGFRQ
T1 sequence (P18089 whole entry): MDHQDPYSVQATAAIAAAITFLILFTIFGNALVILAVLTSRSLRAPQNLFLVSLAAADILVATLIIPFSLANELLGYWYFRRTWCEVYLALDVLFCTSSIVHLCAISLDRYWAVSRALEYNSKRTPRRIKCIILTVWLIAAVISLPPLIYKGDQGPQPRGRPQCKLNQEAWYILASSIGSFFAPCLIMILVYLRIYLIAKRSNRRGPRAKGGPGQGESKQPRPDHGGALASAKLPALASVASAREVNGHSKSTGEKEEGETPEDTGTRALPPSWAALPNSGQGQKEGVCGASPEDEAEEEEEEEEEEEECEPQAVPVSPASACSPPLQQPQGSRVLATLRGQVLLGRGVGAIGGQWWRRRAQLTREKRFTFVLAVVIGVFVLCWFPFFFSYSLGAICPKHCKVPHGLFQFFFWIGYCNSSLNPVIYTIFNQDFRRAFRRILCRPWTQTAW

[6] = biological target: 5-hydroxytryptamine receptor 7 (Rattus norvegicus, UniProt P32305); assay: Inhibition of rat hydroxytryptamine 7 receptor
Sequence of 5-hydroxytryptamine receptor 7 (P32305 whole entry): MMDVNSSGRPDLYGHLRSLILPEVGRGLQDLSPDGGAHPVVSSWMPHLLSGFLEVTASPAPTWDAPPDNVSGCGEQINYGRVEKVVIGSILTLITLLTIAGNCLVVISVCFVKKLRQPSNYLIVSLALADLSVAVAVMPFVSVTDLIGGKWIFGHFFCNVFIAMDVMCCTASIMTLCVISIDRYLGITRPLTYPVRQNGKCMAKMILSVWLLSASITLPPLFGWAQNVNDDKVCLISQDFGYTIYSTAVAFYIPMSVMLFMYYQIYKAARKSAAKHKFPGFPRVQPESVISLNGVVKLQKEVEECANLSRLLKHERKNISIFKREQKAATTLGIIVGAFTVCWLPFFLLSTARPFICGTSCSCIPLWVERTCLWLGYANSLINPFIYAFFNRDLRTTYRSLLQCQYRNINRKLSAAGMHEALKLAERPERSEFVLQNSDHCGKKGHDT

[7] = Inhibition of histamine H1 receptor
[8] = biological target: 5-hydroxytryptamine receptor 6 (Rattus norvegicus, UniProt P31388); assay: Inhibition of rat hydroxytryptamine 6 receptor
Sequence of 5-hydroxytryptamine receptor 6 (P31388 whole entry): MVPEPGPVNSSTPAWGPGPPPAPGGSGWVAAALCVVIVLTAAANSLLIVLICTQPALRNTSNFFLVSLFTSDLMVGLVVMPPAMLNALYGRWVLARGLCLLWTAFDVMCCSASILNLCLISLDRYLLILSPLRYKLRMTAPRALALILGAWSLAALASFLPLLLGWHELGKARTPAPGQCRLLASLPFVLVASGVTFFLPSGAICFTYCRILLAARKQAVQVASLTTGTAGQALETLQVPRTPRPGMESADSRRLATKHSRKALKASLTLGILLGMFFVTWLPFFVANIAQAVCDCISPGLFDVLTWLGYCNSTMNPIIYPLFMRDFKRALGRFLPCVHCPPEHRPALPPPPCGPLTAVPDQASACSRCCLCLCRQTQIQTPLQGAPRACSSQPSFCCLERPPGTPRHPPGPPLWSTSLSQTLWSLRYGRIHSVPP

[9] = biological target: 5-hydroxytryptamine receptor 4 (Rattus norvegicus, UniProt Q62758); assay: Inhibition of rat hydroxytryptamine 4 receptor
Sequence of 5-hydroxytryptamine receptor 4 (Q62758 whole entry): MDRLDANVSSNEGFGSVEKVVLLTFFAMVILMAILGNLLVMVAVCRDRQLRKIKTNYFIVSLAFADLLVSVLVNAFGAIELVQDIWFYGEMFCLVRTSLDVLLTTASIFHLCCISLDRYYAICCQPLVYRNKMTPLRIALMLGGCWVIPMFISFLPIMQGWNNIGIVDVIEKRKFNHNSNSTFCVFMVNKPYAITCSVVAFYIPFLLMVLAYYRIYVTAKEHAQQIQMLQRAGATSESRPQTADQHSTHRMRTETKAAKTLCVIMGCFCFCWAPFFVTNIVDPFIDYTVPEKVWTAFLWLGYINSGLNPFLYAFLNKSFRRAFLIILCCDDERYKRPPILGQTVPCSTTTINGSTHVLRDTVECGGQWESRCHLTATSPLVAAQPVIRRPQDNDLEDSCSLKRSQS

[10] = Inhibition of kappa opioid receptor
D(4) dopamine receptor = biological target: T2, D(4) dopamine receptor (Rattus norvegicus, UniProt P30729); assay: Inhibition of rat dopamine D4 receptor
T2 sequence (P30729 whole entry): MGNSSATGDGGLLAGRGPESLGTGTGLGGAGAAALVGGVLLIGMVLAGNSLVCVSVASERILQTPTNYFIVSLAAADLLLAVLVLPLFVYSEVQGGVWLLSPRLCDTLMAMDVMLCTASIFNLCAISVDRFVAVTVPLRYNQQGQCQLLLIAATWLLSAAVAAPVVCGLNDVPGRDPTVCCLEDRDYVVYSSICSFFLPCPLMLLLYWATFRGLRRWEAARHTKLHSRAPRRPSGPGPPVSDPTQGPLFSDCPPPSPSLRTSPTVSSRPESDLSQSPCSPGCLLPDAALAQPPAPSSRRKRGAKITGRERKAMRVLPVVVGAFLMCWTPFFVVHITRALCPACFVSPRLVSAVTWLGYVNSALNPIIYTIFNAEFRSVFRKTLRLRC

[11] = biological target: T3, 5-hydroxytryptamine receptor 2C (Rattus norvegicus, UniProt P08909); assay: Inhibition of rat hydroxytryptamine 2C receptor
T3 sequence (P08909 whole entry): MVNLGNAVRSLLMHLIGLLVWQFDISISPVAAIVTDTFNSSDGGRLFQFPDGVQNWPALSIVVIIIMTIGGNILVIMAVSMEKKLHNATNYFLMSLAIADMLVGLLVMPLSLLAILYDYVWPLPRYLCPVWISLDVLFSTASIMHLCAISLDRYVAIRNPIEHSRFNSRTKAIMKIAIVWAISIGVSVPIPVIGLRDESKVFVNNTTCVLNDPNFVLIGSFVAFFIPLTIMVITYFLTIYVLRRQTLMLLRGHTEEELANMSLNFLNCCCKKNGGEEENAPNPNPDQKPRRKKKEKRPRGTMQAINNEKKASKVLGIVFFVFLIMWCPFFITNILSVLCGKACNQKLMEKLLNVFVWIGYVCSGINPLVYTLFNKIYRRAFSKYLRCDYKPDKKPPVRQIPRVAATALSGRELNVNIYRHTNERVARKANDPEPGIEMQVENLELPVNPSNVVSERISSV

Rattus norvegicus [12] = assay: Dose required to inhibit ultrasonic vocalisation on peroral administered; format: functional; details: po, read-out: ID50 (the source's name); how it was run: as §1
D(3) dopamine receptor = D(3) dopamine receptor (Rattus norvegicus, UniProt P19020); assay: Inhibition of rat dopamine D3 receptor
Sequence of D(3) dopamine receptor (P19020 whole entry): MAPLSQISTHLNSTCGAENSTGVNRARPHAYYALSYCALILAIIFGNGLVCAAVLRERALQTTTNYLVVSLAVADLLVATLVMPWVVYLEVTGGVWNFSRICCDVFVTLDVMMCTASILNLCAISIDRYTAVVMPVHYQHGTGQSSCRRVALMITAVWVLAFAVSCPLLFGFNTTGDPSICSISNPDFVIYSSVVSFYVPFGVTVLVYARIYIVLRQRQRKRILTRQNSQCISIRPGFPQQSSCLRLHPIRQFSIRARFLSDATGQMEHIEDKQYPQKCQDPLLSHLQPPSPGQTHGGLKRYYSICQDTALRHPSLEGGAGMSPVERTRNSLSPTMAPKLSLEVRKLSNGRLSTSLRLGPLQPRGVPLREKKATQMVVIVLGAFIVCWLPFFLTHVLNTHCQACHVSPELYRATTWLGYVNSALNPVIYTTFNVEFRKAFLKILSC

With `N#Cc1ccc2[nH]cc(CCCCN3CCN(c4ccc5oc(C(N)=O)cc5c4)CC3)c2c1` [VILAZODONE] the IC50 [1] was 1.51 µM, the IC50 [2] was > 1 µM and the IC50 (D(2) dopamine receptor) was 0.095 µM and 0.666 µM. The IC50 [3] was 4 µM, the ED50 (Rattus norvegicus [4]) was 4 mg/kg and the IC50 [5] was 6 µM. It also gave an IC50 [6] of 3.9 µM, an IC50 [7] of 0.317 µM and an IC50 [8] of 3 µM. For the same compound, the IC50 [9] was 0.252 µM, the IC50 [10] was > 1 µM and the IC50 (D(4) dopamine receptor) was 3.4 µM. It also gave an IC50 [11] of 2 µM, an ED50 (Rattus norvegicus [12]) of 13 mg/kg and an IC50 (D(3) dopamine receptor) of 0.071 µM.
